Assay results published in ChEMBL document CHEMBL3124836, “Pyrano-isoflavans from Glycyrrhiza uralensis with antibacterial activity against Streptococcus mutans and Porphyromonas gingivalis” (2014).
In brackets after ≈: the same amount, converted by molar mass.

Assays:
Format in all cases: functional
Streptococcus mutans [1] = experiment: Bactericidal activity against Streptococcus mutans ATCC 35668 after 3 days; conditions: ATCC 35668, 72 h
Procedure, shortened: (§1)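 From microbroth wells without visible growth after 24 h, aliquots were spread on THB agar and incubated 3 days at 37 °C. MBC was the lowest concentration giving no colony formation. Three independent experiments.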

Streptococcus mutans [2] = experiment: Antibacterial activity against Streptococcus mutans ATCC 35668 after 24 hrs by microbroth dilution assay; conditions: ATCC 35668, 24 h
Procedure, shortened: (§2)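 EtOH stocks tested as a 2-fold series (200–0.78 μg/mL) mixed with an equal volume of overnight culture diluted to OD660 0.2. Medium was THB plus hemin 10 μg/mL and vitamin K 10 μg/mL. P. gingivalis was run anaerobically (N2/H2/CO2 80/10/10) and S. mutans aerobically. After 24 h at 37 °C growth was read visually; MIC was the lowest concentration without growth. Three independent experiments.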

Porphyromonas gingivalis [3] = experiment: Bactericidal activity against Porphyromonas gingivalis ATCC 33277 after 3 days; conditions: ATCC 33277, 72 h; procedure, shortened: as §1
Porphyromonas gingivalis [4] = experiment: Antibacterial activity against Porphyromonas gingivalis ATCC 33277 after 24 hrs by microbroth dilution assay; conditions: ATCC 33277, 24 h; procedure, shortened: as §2

| Compound | MIC (Streptococcus mutans [2]) | MIC (Porphyromonas gingivalis [4]) | MBC (Streptococcus mutans [1]) | MBC (Porphyromonas gingivalis [3]) |
| --- | --- | --- | --- | --- |
| COc1c(CC=C(C)C)c(O)cc2c1C[C@H](c1ccc(O)c(CC=C(C)C)c1O)CO2 [LICORICIDIN] | 12.5 µg/mL (≈ 29.4 µM) | 3.12 µg/mL (≈ 7.36 µM) | 25 µg/mL (≈ 58.9 µM) | 3.12 µg/mL (≈ 7.36 µM) |
| COc1c(CC=C(C)C)c(O)cc2c1[C@@H]1Oc3c(ccc(O)c3CC=C(C)C)[C@@H]1CO2 | 200 µg/mL (≈ 473 µM) | 50 µg/mL (≈ 118 µM) | > 200 µg/mL | 50 µg/mL (≈ 118 µM) |
| CN(C)[C@@H]1C(O)=C(C(N)=O)C(=O)[C@@]2(O)C(O)=C3C(=O)c4c(O)cccc4[C@@](C)(O)[C@H]3C[C@@H]12 [TETRACYCLINE] | – | 1.56 µg/mL (≈ 3.51 µM) | – | 12.5 µg/mL (≈ 28.1 µM) |
| COc1c2c(cc3oc(=O)c4c5ccc(O)cc5oc4c13)OC(C)(C)CC2 [ISOGLYCYROL] | > 200 µg/mL | 200 µg/mL (≈ 546 µM) | > 200 µg/mL | 200 µg/mL (≈ 546 µM) |
| CC1(C)S[C@@H]2[C@H](NC(=O)Cc3ccccc3)C(=O)N2[C@H]1C(=O)O [PENICILLIN G] | 0.05 µg/mL (≈ 0.15 µM) | – | 1.56 µg/mL (≈ 4.67 µM) | – |

Now from value to compound, other results behind:

| MIC (Streptococcus mutans [2]) | MIC (Porphyromonas gingivalis [4]) | Compound | MBC (Streptococcus mutans [1]) | MBC (Porphyromonas gingivalis [3]) |
| --- | --- | --- | --- | --- |
| > 200 µg/mL | 25 µg/mL (≈ 57 µM) | COc1c(CC=C(C)C)c(O)cc2c1C[C@H](C1=CC(=O)C(O)=C(CC=C(C)C)C1=O)CO2 | > 200 µg/mL | 25 µg/mL (≈ 57 µM) |
| > 200 µg/mL | 200 µg/mL (≈ 568 µM) | COc1cc2occ(-c3ccc(O)cc3)c(=O)c2c(O)c1CC=C(C)C [GANCAONIN G] | > 200 µg/mL | 200 µg/mL (≈ 568 µM) |
| 6.25 µg/mL (≈ 14.8 µM) | 6.25 µg/mL (≈ 14.8 µM) | COc1c(CC=C(C)C)c(O)cc2c1C[C@H](c1ccc(O)c3c1OC(C)(C)C=C3)CO2 | 6.25 µg/mL (≈ 14.8 µM) | 6.25 µg/mL (≈ 14.8 µM) |
| 25 µg/mL (≈ 59.2 µM) | 6.25 µg/mL (≈ 14.8 µM) | COc1c2c(cc3c1C[C@H](c1ccc(O)c(CC=C(C)C)c1O)CO3)OC(C)(C)C=C2 | > 200 µg/mL | 6.25 µg/mL (≈ 14.8 µM) |
| 12.5 µg/mL (≈ 29.6 µM) | 12.5 µg/mL (≈ 29.6 µM) | COc1c(CC=C(C)C)c(O)cc2c1C[C@H](c1ccc3c(c1O)C=CC(C)(C)O3)CO2 | 12.5 µg/mL (≈ 29.6 µM) | 12.5 µg/mL (≈ 29.6 µM) |
